The text below walks through data of ChEMBL document CHEMBL4480455, “Anti-inflammatory Property of Imperatorin on Alveolar Macrophages and Inflammatory Lung Injury” (J Nat Prod, 2019).

Structures are written as SMILES. The source made the active and inactive calls. No cut-off for these calls is given here.

Data set [1] can be described thus: Antiinflammatory activity in mouse MHS cells assessed as reduction in zymosan-induced COX2 protein expression at 15 ug/ml preincubated for 30 mins followed by zymosan challenge and measured after 6 to 24 hrs by Western blotting analysis relative to control (reference value: 2.2 +/- 1.8). Type of data set: functional. In general terms: In western blotting, separated proteins are transferred to a membrane and probed.

The nature of data set [2]: Cytotoxicity against mouse MHS cells assessed as effect on cell viability at 1.5 to 15 ug/ml measured after 30 mins by sulforhodamine B assay. The class given is cell-based. Conditions: 0.5 h. In general terms: In SRB staining, fixed cells bind dye roughly in proportion to their protein.
The test system of data set [3] is Mus musculus. Kind of data set: Antiinflammatory activity in zymosan induced C57BL/6 mouse model of lung injury assessed as reduction in wet to dry lung edema ratio at 4 mg/kg, ip pretreated for 3 days followed by zymosan challenge and measured after 24 hrs. Type of data set: functional, organism-based. The method, boiled down:
(§1)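 Male C57BL/6 mice, 25–30 g. Dosed i.p. daily for 3 days, then zymosan 4 mg/kg in 40 μL saline given by intratracheal instillation. After 24 h, BALF collected with five 0.2 mL PBS washes and centrifuged. Supernatant assayed for PGE2 and total protein. Cells counted by hemocytometer, and ≥300 cells on stained smears scored for differential counts. Left lung weighed, dried at 48 °C for 48 h, reweighed for wet/dry ratio.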

Data set [4] is filed under the species Mus musculus. Kind of data set: Antiinflammatory activity in mouse MHS cells assessed as reduction in zymosan-induced TNFalpha protein expression at 1.5 to 15 ug/ml preincubated for 30 mins followed by zymosan challenge and measured after 6 to 24 hrs. Type of data set: functional, cell-based. The method in brief: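 MH-S cells pretreated for 30 min, then given zymosan 10 μg/mL for 24 h. IL-6 and TNFα protein in culture supernatant assessed by cytokine array. Values normalized to control; mean ± SD, n≥3.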

Data set [5] addresses T1, I-kappa-B kinase (Mus musculus) (UniProt Q60680+O88351+O88522). Kind of data set: Effect on IKK phosphorylation in mouse MHS cells assessed as phosphorylated IKK level at 15 ug/ml by Western blot analysis relative to tubulin (reference value: 1). The class given is cell-based.
Data set [6] addresses Tyrosine-protein kinase JAK1 (Mus musculus) (UniProt P52332). The data set can be described thus: Inhibition of zymosan-induced JAK1 phosphorylation in mouse MHS cells preincubated for 30 mins followed by zymosan challenge and measured after 6 to 24 hrs by Western blot analysis. Type of data set: cell-based.
For data set [7], the system named is Mus musculus. Kind of data set: Antiinflammatory activity in zymosan induced C57BL/6 mouse model of lung injury assessed as reduction in collagen deposition at 4 mg/kg, ip pretreated for 3 days followed by zymosan challenge and measured after 24 hrs by hydroxyproline assay. The class given is functional, organism-based. The method, boiled down:
(§2)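 Male C57BL/6 mice dosed i.p. for 3 days, then given zymosan (4 mg/kg, i.t.) or saline. Lungs harvested 24 h later. Right lung fixed in 10% formalin, embedded in paraffin, cut into 5 μm sections, stained with H&E or Masson's trichrome and examined by microscopy. Collagen also measured by hydroxyproline assay on lung lysates. Mean ± SD, n≥4.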

Data set [8] has as its target Tyrosine-protein kinase JAK1 (Mus musculus) (UniProt P52332). Kind of data set: Inhibition of zymosan-induced JAK1 phosphorylation in mouse MHS cells assessed as phosphorylated JAK1 level at 15 ug/ml by Western blot analysis relative to tubulin (reference value: 2.2). Type of data set: cell-based. The method in brief: (§3)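 MH-S cells pretreated, then stimulated with zymosan 10 μg/mL. Phospho-JAK1 (Y1022/1023), phospho-STAT3 (Y705) and phospho-IKKα/β detected by Western blot against total protein and tubulin. Zymosan time course 1–30 min for JAK1/STAT3 and 1–60 min for IKK. Normalized to control; mean ± SD, n≥3.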

Data set [9] shares this target. Kind of data set: Effect on JAK1 phosphorylation in mouse MHS cells assessed as phosphorylated JAK1 level at 15 ug/ml by Western blot analysis relative to tubulin (reference value: 1). Type of data set: cell-based.
The species entered for data set [10] is Mus musculus. Kind of data set: Antiinflammatory activity in mouse MHS cells assessed as reduction in zymosan-induced TNFalpha mRNA expression preincubated for 30 mins followed by zymosan challenge and measured after 6 to 24 hrs by TRIzol reagent based qRT-PCR analysis. Type of data set: functional, cell-based. The method in brief:
(§4)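 MH-S alveolar macrophages grown in RPMI 1640 with 10% FBS at 37 °C and 5% CO2. Cells pretreated for 30 min, then given zymosan 10 μg/mL for 6 h. mRNA measured by SYBR Green real-time PCR (95 °C 10 min; 42 cycles of 95 °C 10 s, 60 °C 60 s) with actin as reference. Normalized to control; mean ± SD, n≥3.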
(In general: Quantitative PCR measures a nucleic acid by following its amplification.)

In data set [11] the target is Signal transducer and activator of transcription 3 (Mus musculus) (UniProt P42227). The data set can be described thus: Effect on STAT3 phosphorylation in mouse MHS cells assessed as phosphorylated STAT3 level at 15 ug/ml by Western blot analysis relative to tubulin (reference value: 1). The class given is cell-based.
In data set [12] the test system is Mus musculus. The data set can be described thus: Antiinflammatory activity in zymosan induced C57BL/6 mouse model of lung injury assessed as reduction in subepithelial collagen deposition/fibrosis at 4 mg/kg, ip pretreated for 3 days followed by zymosan challenge and measured after 24 hrs by Masson's trichrome staining based microscopic analysis. Type of data set: functional, organism-based. The method, boiled down:
as §2

The target of data set [13] is Transcription factor p65 (Mus musculus) (UniProt Q04207). The data set can be described thus: Inhibition of zymosan-induced NFkappaB p65 nuclear translocation in mouse MHS cells at 15 ug/ml by DAPI staining based immunofluorescence microscopic analysis. Type of data set: cell-based. The method in brief: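 MH-S cells on coverslips pretreated, then given zymosan 10 μg/mL for 3 h. Fixed in 4% paraformaldehyde, permeabilized with 1% Triton X-100, blocked with 4% skim milk. Anti-p65 at 4 °C overnight, FITC secondary 1 h, DAPI nuclear counterstain. Fluorescence microscopy; at least three experiments.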

The nature of data set [14]: Antiinflammatory activity in mouse MHS cells assessed as reduction in zymosan-induced iNOS protein expression at 15 ug/ml preincubated for 30 mins followed by zymosan challenge and measured after 6 to 24 hrs by Western blotting analysis relative to control (reference value: 2.93 +/- 0.84). The class given is functional.
The nature of data set [15]: Cytotoxicity against zymosan-induced mouse MHS cells assessed as effect on cell viability at 1.5 to 15 ug/ml preincubated for 30 mins followed by zymosan challenge and measured after 6 to 24 hrs by sulforhodamine B assay. Type of data set: cell-based. The method in brief:
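MH-S cells exposed to test agent and zymosan (10 μg/mL). Viability by sulforhodamine B: fixed in 10% trichloroacetic acid, stained 30 min with 0.4% (w/v) SRB, dissolved in 10 mM Tris, read at OD 515 nm. Mean ± SD, n≥3.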

Data set [16] deals with Mus musculus. The data set can be described thus: Antiinflammatory activity in zymosan induced C57BL/6 mouse model of lung injury assessed as reduction in immune cell infiltration in BALF at 4 mg/kg, ip pretreated for 3 days followed by zymosan challenge and measured after 24 hrs by Diff-Quick staining based assay. The class given is functional, organism-based. The method, boiled down: as §1

Data set [17] is filed under the species Mus musculus. The data set can be described thus: Antiinflammatory activity in mouse MHS cells assessed as reduction in zymosan-induced nitrite production at 1.5 to 15 ug/ml preincubated for 30 mins followed by zymosan challenge and measured after 6 to 24 hrs by Griess assay. The class given is functional, cell-based. The method, boiled down: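 MH-S cells pretreated for 30 min, then given zymosan 10 μg/mL for 24 h. Supernatant nitrite reacted with equal volumes of 0.1% NED and 1% sulfanilamide in 5% phosphoric acid, 10 min in the dark. Absorbance read at 520 nm. Mean ± SD, n≥3.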

Data set [18] deals with T1, I-kappa-B kinase (Mus musculus). Kind of data set: Inhibition of zymosan-induced IKK phosphorylation in mouse MHS cells by Western blot analysis. Type of data set: cell-based. The method in brief:
as §3

Data set [19] has as its system Mus musculus. Kind of data set: Antiinflammatory activity in zymosan induced C57BL/6 mouse model of lung injury assessed as reduction in PGE2 production in BALF at 4 mg/kg, ip pretreated for 3 days followed by zymosan challenge and measured after 24 hrs by ELISA. Type of data set: functional, organism-based. The method in brief: as §1
Data set [20] is filed under the species Mus musculus. Kind of data set: Antiinflammatory activity in mouse MHS cells assessed as reduction in zymosan-induced iNOS mRNA expression preincubated for 30 mins followed by zymosan challenge and measured after 6 to 24 hrs by TRIzol reagent based qRT-PCR analysis. Type of data set: functional, cell-based. The method in brief:
as §4

Data set [21] addresses Signal transducer and activator of transcription 3 (Mus musculus) (UniProt P42227). The data set can be described thus: Inhibition of zymosan-induced STAT3 phosphorylation in mouse MHS cells assessed as phosphorylated STAT3 level at 15 ug/ml by Western blot analysis relative to tubulin (reference value: 2.1). Type of data set: cell-based. The method, boiled down: as §3

Sequence of Tyrosine-protein kinase JAK1 (Mus musculus) (P52332 whole entry): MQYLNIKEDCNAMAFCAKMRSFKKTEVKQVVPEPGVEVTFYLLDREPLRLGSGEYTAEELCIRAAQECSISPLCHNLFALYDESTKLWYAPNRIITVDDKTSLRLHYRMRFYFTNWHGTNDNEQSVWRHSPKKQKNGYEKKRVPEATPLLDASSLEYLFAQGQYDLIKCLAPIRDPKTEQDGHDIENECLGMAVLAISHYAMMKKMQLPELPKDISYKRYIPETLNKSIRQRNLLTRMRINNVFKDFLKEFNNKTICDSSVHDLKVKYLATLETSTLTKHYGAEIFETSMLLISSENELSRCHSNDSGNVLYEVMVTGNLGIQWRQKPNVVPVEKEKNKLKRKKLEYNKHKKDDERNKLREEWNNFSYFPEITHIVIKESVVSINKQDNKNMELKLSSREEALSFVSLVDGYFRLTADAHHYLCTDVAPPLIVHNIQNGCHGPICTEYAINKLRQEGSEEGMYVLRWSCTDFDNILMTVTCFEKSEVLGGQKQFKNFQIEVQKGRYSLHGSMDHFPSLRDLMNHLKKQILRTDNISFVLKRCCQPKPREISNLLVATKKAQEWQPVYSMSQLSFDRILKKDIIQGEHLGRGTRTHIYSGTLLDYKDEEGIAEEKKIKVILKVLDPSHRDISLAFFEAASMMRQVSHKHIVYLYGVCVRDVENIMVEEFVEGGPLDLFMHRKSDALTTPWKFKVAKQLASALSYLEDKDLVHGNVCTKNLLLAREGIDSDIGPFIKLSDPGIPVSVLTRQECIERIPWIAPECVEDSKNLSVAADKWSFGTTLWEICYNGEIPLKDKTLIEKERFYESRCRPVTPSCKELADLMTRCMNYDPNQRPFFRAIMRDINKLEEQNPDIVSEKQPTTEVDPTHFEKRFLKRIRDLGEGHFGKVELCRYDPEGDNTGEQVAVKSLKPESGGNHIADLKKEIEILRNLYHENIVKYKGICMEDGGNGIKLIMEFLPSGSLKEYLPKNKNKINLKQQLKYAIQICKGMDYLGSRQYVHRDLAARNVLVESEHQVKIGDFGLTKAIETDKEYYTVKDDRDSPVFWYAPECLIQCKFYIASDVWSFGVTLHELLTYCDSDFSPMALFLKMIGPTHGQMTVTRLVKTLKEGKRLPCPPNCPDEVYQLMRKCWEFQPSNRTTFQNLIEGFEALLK
Sequence of Signal transducer and activator of transcription 3 (Mus musculus) (P42227 whole entry): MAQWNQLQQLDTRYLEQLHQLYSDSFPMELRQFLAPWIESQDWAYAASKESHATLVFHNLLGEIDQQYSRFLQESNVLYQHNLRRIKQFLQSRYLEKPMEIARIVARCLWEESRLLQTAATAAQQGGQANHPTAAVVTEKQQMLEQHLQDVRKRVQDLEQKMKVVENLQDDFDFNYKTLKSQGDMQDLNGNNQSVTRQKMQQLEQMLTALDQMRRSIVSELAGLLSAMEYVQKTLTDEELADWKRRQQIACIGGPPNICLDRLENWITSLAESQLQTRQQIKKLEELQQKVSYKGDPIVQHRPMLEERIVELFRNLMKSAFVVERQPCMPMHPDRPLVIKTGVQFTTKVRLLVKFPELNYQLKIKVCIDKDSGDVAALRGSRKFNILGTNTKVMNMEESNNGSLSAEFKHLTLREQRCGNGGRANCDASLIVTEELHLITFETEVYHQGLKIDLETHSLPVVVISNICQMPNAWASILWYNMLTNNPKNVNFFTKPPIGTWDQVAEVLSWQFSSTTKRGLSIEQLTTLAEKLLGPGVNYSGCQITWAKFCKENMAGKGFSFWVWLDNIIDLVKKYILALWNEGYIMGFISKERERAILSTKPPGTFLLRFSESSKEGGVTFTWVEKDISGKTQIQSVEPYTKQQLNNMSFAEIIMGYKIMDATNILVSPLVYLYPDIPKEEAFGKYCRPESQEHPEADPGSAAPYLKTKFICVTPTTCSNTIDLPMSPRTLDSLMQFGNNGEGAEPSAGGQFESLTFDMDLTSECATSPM
Sequence of Transcription factor p65 (Mus musculus) (Q04207 whole entry): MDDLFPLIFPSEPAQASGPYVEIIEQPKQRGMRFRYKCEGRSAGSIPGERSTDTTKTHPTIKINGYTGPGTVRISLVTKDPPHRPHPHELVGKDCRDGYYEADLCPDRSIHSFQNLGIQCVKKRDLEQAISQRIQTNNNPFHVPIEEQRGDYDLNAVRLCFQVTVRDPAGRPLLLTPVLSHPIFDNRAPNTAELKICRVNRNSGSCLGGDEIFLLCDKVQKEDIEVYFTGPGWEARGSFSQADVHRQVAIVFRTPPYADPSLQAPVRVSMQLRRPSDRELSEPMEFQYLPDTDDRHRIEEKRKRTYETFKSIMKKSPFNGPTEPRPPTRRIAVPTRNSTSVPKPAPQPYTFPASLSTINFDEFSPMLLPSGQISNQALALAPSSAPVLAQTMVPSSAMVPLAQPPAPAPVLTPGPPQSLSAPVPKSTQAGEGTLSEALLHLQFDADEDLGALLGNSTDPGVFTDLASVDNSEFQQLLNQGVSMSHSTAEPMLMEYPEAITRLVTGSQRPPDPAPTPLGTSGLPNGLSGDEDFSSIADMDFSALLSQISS

As for `CC(C)=CCOc1c2occc2cc2ccc(=O)oc12` [PENTOSALEN], the “fold change (FC)” value was 1.8 in data set [1]; 1 in data set [5]; 1.3 in [8]; 1.2 in data set [9]; 1.2 in data set [11]; 1.5 in [14]. The fold change (FC) in data set [21] came to 1.3. The Activity result was “Non-Toxic” in [2], “Dose-dependent effect” in the data set filed under Mus musculus [10], “Non-Toxic” in data set [15] and “Dose-dependent effect” in the data set filed under Mus musculus [20]. The result in the data set with Mus musculus [3], in the data set listed under Mus musculus [4], with Mus musculus [7], in the data set with Mus musculus [12], in the data set with Mus musculus [16] and in the data set listed under Mus musculus [17] was Active. Moreover, in the data set on Mus musculus [19], the outcome was Active. For the same compound, the inhibition entry in data set [6] and in data set [18] was “Dose-dependent effect” in each case. The inhibition entry in [13] was “Active”.
